≈ marks a conversion by molar mass, not a printed value. Calls of active or inactive are those of the source. No cut-off for these calls is given here. A value given as a limit tells only on which side of the number the result lay.

In data set [1] the target is Voltage-gated inwardly rectifying potassium channel KCNH2 (Homo sapiens, UniProt Q12809). The experiment in a line: Displacement of [35S]MK-499 from human ERG. The procedure, abridged:
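hERG K+ channel binding assay measuring displacement of the radiolabelled channel blocker [35S]MK-499. Values are averages of at least three duplicates.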

Data set [2] addresses T1, Fatty-acid amide hydrolase 1 (Rattus norvegicus, UniProt P97612).
T1 sequence (P97612 whole entry): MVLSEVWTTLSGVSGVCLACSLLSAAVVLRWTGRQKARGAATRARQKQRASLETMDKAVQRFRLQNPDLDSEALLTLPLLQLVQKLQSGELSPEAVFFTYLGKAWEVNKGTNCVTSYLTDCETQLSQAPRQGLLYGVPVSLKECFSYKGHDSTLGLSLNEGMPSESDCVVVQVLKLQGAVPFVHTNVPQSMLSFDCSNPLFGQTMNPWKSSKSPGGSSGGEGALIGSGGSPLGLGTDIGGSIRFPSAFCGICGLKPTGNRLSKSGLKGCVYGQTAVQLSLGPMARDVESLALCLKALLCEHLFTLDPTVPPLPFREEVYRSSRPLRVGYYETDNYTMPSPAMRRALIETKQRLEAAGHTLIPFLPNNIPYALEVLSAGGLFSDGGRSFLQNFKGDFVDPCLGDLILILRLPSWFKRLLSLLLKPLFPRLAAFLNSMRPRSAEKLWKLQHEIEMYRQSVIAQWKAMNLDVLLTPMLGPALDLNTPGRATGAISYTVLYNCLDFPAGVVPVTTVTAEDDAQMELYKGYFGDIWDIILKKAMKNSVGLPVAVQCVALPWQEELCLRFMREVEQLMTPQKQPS
Description: Inhibition of rat FAAH lysate using AMCAA as substrate by fluorescence assay. In a few lines:
(§1)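 In vitro assays, with values reported as the average of at least three duplicates.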

Data set [3] deals with T2, Fatty-acid amide hydrolase 1 (Homo sapiens, UniProt O00519).
T2 sequence (O00519 whole entry): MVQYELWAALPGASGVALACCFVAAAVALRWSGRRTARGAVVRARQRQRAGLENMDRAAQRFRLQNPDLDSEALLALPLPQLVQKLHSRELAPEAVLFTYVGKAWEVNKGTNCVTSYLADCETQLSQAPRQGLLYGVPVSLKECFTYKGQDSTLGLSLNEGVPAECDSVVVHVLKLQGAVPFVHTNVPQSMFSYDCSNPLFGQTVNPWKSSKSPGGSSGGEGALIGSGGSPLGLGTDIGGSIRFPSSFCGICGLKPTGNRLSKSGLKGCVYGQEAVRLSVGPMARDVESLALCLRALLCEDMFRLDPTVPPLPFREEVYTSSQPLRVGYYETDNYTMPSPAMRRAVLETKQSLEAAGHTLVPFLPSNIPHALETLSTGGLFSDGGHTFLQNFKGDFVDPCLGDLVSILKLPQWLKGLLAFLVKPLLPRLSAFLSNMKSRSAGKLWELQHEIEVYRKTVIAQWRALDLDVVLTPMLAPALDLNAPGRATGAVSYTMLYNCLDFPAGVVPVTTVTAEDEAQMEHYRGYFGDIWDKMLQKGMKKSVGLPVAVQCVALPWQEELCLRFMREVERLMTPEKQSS
Description: Inhibition of human FAAH lysate using AMCAA as substrate by fluorescence assay. The procedure, abridged: as §1

Data set [4] relates to Rattus norvegicus. The experiment in a line: Analgesic activity in Sprague-Dawley rat complete Freund's adjuvant-induced inflammatory pain model assessed as reversal of mechanical allodynia at 30 mg/kg, po single dose measured after 1 hr. It counts as functional. In a few lines: (§2)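 Inflammatory pain induced in rats by intraplantar injection of complete Freund's adjuvant into the hind paw. Mechanical allodynia was assessed at 1 and 3 h after a single oral dose. For each rat, percent reversal = (postdose – predose)/(preinjury – predose), averaged over n = 6.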

The test system of data set [5] is Rattus norvegicus. Description: Analgesic activity in Sprague-Dawley rat complete Freund's adjuvant-induced inflammatory pain model assessed as reversal of mechanical allodynia at 30 mg/kg, po single dose measured after 3 hrs. It counts as functional. The procedure, abridged:
as §2

A short description of data set [6]: Clearance in rat at 1 mg/kg, iv and 1 to 2 mg/kg, po. Format: ADME, organism-based. The following applies: in vivo. The procedure, abridged:
(§3)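 Rat PK given 1 mg/kg iv in DMSO/PEG400/H2O 20/60/20 and 2 mg/kg po in either Imwitor/Tween 1/1 or PEG400/Tween80/H2O 40/10/50. Half-life, clearance, volume of distribution, dose-normalized AUC (AUCN) and oral bioavailability were derived.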

A short description of data set [7]: Volume of distribution at steady state in rat at 1 mg/kg, iv and 1 to 2 mg/kg, po. Particulars: in vivo, read-out: Vdss. Format: ADME, organism-based. In a few lines: as §3
Data set [8] concerns Rattus norvegicus. Description: Analgesic activity in Sprague-Dawley rat complete Freund's adjuvant-induced inflammatory pain model assessed as reversal of mechanical allodynia at 10 mg/kg, po single dose measured after 1 hr. It counts as functional. In a few lines:
as §2

Data set [9] concerns Rattus norvegicus. Description: Analgesic activity in Sprague-Dawley rat complete Freund's adjuvant-induced inflammatory pain model assessed as reversal of mechanical allodynia at 10 mg/kg, po single dose measured after 3 hrs. It counts as functional. In a few lines: as §2
Data set [10] in a line: Bioavailability in rat at 1 mg/kg, iv and 1 to 2 mg/kg, po. It counts as ADME, organism-based. Particulars: in vivo. In a few lines:
as §3

Data set [11] in a line: Half life in rat at 1 mg/kg, iv and 1 to 2 mg/kg, po. Format: ADME, organism-based. The following applies: in vivo. The procedure, abridged: as §3
Data set [12] concerns Rattus norvegicus. Description: Dose normalized AUC in rat at 1 mg/kg, iv and 1 to 2 mg/kg, po. It counts as ADME, organism-based. Particulars: in vivo. The procedure, abridged:
as §3

Data set [13] can be described thus: Inhibition of human vesicular monoamine transporter. In a few lines:
as §1

Data set [14] can be described thus: Volume of distribution at steady state in rat at 1 mg/kg, iv and 2 mg/kg, po. Format: ADME, organism-based. Particulars: in vivo, read-out: Vdss. In a few lines:
as §3

Data set [15] is described as follows: Solubility in fasted state simulated intestinal fluid. It counts as ADME.
Data set [16] in a line: Half life in rat at 1 mg/kg, iv and 2 mg/kg, po. Particulars: in vivo. Format: ADME, organism-based. The procedure, abridged:
as §3

A short description of data set [17]: Bioavailability in rat at 1 mg/kg, iv and 2 mg/kg, po. Format: ADME, organism-based. Particulars: in vivo. The procedure, abridged: as §3
Data set [18] is described as follows: Clearance in rat at 1 mg/kg, iv and 2 mg/kg, po. Format: ADME, organism-based. Particulars: in vivo. The procedure, abridged:
as §3

Data set [19] has as its system Rattus norvegicus. The experiment in a line: Dose normalized AUC in rat at 1 mg/kg, iv and 2 mg/kg, po. Particulars: in vivo. It counts as ADME, organism-based. The procedure, abridged:
as §3

Data set [20] has as its system Rattus norvegicus. The experiment in a line: Antiallodynic activity in Harlan rat spinal nerve ligation model of neuropathic pain assessed as reversal of allodynia at 21 mg/kg, po. On the set-up: dose 21 mg/kg. It counts as functional, organism-based. In a few lines:
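Rat spinal nerve ligation model of neuropathic pain, scored as percent reversal of allodynia after dosing. A rota-rod test run alongside served as a counterscreen for motor impairment.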

Voltage-gated inwardly rectifying potassium channel KCNH2, sequence (Q12809 whole entry): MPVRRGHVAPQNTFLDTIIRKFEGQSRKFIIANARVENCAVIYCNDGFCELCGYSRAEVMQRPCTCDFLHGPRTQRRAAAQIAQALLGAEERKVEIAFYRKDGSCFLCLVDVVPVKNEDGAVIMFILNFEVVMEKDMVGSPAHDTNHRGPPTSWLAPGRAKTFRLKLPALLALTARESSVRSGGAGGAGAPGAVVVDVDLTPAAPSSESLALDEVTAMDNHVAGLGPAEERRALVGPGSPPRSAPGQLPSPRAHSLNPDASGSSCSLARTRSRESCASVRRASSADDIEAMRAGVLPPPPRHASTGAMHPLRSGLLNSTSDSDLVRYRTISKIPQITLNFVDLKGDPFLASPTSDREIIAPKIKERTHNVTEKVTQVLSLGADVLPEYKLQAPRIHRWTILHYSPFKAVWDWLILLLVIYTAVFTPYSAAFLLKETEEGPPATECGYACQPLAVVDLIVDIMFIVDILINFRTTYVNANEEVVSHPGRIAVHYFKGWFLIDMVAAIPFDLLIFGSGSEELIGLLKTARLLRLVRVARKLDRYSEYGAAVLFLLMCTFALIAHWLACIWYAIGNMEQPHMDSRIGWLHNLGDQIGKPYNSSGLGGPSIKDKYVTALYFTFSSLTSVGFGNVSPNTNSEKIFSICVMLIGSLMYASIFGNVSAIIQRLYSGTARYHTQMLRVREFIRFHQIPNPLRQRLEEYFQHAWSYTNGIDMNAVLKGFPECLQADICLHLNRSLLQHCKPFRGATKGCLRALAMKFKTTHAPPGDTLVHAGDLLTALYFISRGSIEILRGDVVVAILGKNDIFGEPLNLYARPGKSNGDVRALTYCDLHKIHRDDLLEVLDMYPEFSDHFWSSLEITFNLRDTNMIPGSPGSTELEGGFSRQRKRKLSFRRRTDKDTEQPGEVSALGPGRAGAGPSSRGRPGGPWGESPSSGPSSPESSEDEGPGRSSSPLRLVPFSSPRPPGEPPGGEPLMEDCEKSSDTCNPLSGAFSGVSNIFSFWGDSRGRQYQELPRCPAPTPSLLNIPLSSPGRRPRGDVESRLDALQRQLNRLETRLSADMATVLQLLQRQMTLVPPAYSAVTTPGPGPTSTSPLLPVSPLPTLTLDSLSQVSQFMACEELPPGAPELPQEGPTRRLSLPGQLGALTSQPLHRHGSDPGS

Take `Clc1ccc(Sc2cn(-c3ccccc3)nc2-c2ccc3c(c2)OCCO3)cc1`: in data set [1], the Ki was > 30000 nM. Also, the 50% inhibitory concentration (IC50) in [2] was found to be 8 nM; in data set [3] it was 27 nM.

`CC(C)(O)c1cnc(-c2nn(-c3ccc(F)cc3)cc2Sc2ccc(Cl)cc2)cn1`: the Activity in the data set with Rattus norvegicus [4] came to 58%; in the data set with Rattus norvegicus [5] it was 40%; with Rattus norvegicus [8], 42%; in the data set on Rattus norvegicus [9], 38%. The same molecule returned a clearance in data set [6] of 33.8 mL/min/kg. Besides, in data set [7], the Vd stood at 15.8 L/kg. The molecule further showed a Ki in data set [1] of 740 nM. In [10], this molecule displayed a bioavailability of 96%. Moreover, the IC50 in data set [2] came to 10 nM; in data set [3] it was 32 nM. Besides, the half-life in [11] is 4.9 h. Further, the AUC/dose in the data set on Rattus norvegicus [12] came to 1.07 µM·kg·h/mg. This molecule also registered an EC50 in [13] of 1160 nM.

For the molecule `Clc1ccc(Sc2cn(-c3cccnc3)nc2-c2ccc(-c3ncon3)cc2)cc1`, in [14], the Vd is 7.8 L/kg. Also, the solubility in data set [15] was 27 µg/mL (≈ 62.5 µM). For the same molecule, the Activity in the data set on Rattus norvegicus [4] is recorded as 49%; in the data set on Rattus norvegicus [5], 62%. In data set [1], the Ki came to 5210 nM. This molecule also gave a half-life in [16] of 2.57 h. The values for the IC50 in data set [2] and in data set [3] were 4.8 nM and 13 nM, respectively. Besides, the bioavailability in [17] was determined as 35%. In data set [13], the EC50 was found to be 137 nM. Moreover, the clearance in data set [18] stood at 34 mL/min/kg. In the data set on Rattus norvegicus [19], the AUC/dose was found to be 0.39 µM·kg·h/mg.

On to `NC(=O)c1cccc(-c2cccc(OC(=O)NC3CCCCC3)c2)c1`, for which the result in the data set with Rattus norvegicus [20] was Active.

`CS(=O)(=O)c1ccc(-c2nn(-c3ccc(F)cc3)cc2Sc2ccc(Cl)cc2)cc1` showed a solubility in [15] of 3 µg/mL (≈ 6.54 µM). Further, the clearance in data set [6] was 34 mL/min/kg. The Vd in data set [7] stood at 8.4 L/kg. This molecule registered a Ki in data set [1] of 637 nM. Also, the bioavailability in data set [10] worked out at 100%. The molecule also returned an IC50 in data set [2] of 6 nM. For the same molecule, in data set [11], the half-life is 1.79 h. Besides, in the data set on Rattus norvegicus [12], the AUC/dose worked out at 1.06 µM·kg·h/mg. Moreover, in [13], the EC50 was 363 nM.

Values taken from ChEMBL document CHEMBL3286267, “Discovery of MK-4409, a Novel Oxazole FAAH Inhibitor for the Treatment of Inflammatory and Neuropathic Pain” (ACS Med Chem Lett, 2014).
